Test results as given in ChEMBL document CHEMBL1124260, “Synthesis and antitumor activity of quaternary ellipticine glycosides, a series of novel and highly active antitumor agents” (1988).

Tests used:
[1] = system: Mus musculus; test: Inhibition of sc implanted syngeneic colon 38 carcinoma by ip administration at 20 mg/kg on 1, 3, 5, 7, 9 days measured as inhibition ratio; format: functional; settings: route subcutaneous
How it was run: (§1)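 Tumor homogenate (70 mg) implanted into the axillary region of female BDF1 mice. Drug dissolved in 0.9% NaCl and diluted with saline just before use, then given ip on days 1, 3, 5, 7 and 9. Tumor length and width were measured by caliper on day 20 after inoculation and converted to estimated weight. Result reported as treated vs control tumor weight, T/C %.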

[2] = system: Mus musculus; test: Antitumor activity against ip implanted L1210 leukemia in mouse after ip administration of 10 mg/kg for 5 days expressed as increase in mean life span; format: functional; settings: Mus musculus, L1210, ip, 120 h, route intraperitoneal
How it was run: (§2)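 Drug was dissolved in 0.9% NaCl, diluted just before use and given ip once daily for 5 consecutive days, starting 24 h after transplant. ILS % = mean survival time of treated vs control mice, observed for 80 days.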

[3] = system: Mus musculus; test: Antitumor activity against ip implanted L1210 leukemia in mouse after ip administration of 5 mg/kg for 5 days expressed as increase in mean life span; format: functional; settings: Mus musculus, L1210, ip, 120 h, route intraperitoneal; how it was run: as §2
[4] = system: Mus musculus; test: Antitumor activity against ip implanted P388 leukemia in mouse after iv administration of 8 mg/kg for 5 days expressed as increase in mean life span; settings: 120 h
[5] = system: Mus musculus; test: Effect on ip implanted syngeneic B16 melanoma by ip administration for 9 days at 2.5 mg/kg was measured as increase in mean life span; settings: 216 h
[6] = system: Mus musculus; test: Effect on ip implanted EAC by ip administration for 5 days at 20 mg/kg was measured as increase in mean life span; format: functional; settings: 120 h, route intraperitoneal
How it was run: (§3)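 Drug in 0.9% NaCl was given ip for 5 consecutive days from 24 h after inoculation. ILS % came from treated vs control mean survival time, followed for 80 days.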

[7] = system: Mus musculus; test: Number of survivors out of 6 ip implanted EAC leukemia mouse tested after 80 days at 20 mg/kg; format: functional; settings: route intraperitoneal
How it was run: (§4)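 Drug dissolved and diluted in saline just before use, given ip for 5 consecutive days starting 24 h after implant. Six mice per dose. Survivors counted at 80 days; ILS % taken from mean survival time of treated vs control mice.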

[8] = system: Mus musculus; test: Effect on ip implanted EAC by ip administration for 5 days at 5 mg/kg was measured as increase in mean life span; format: functional; settings: 120 h, route intraperitoneal; how it was run: as §3
[9] = system: Mus musculus; test: Antitumor activity against ip implanted L1210 leukemia in mouse after ip administration of 20 mg/kg for 5 days expressed as increase in mean life span; format: functional; settings: 120 h, route intraperitoneal; how it was run: as §2
[10] = system: Mus musculus; test: Antitumor activity against ip implanted P388 leukemia in mouse after ip administration of 1.25 mg/kg for 5 days expressed as increase in mean life span; format: functional; settings: 120 h, route intraperitoneal
How it was run: (§5)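 Saline-dissolved drug was given ip daily for 5 consecutive days, beginning 24 h post-transplant. ILS % was calculated from treated vs control mean survival time over an 80-day observation period.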

[11] = system: Mus musculus; test: Antitumor activity against ip implanted L1210 leukemia in mouse after ip administration of 40 mg/kg for 5 days expressed as increase in mean life span; format: functional; settings: 120 h, route intraperitoneal; how it was run: as §2
[12] = system: Mus musculus; test: Number of survivors out of 6 ip implanted P388 leukemia in mouse after ip administration of 20 mg/kg after 80 days; format: functional; settings: route intraperitoneal
How it was run: (§6)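 P388 leukemia, 10^6 ascitic cells implanted ip in female BDF1 mice. Drug in saline given ip for 5 consecutive days from 24 h after transplant. Groups of six per dose level. Survivors/total recorded at the 80-day end of observation; ILS % from treated/control mean survival time.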

[13] = system: Mus musculus; test: Effect on ip implanted sarcoma 180 by ip administration for 5 days at 10 mg/kg was measured as increase in mean life span; format: functional; settings: Sarcoma-180, ip, 120 h, route intraperitoneal
How it was run: (§7)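 Saline-dissolved drug was dosed ip daily for 5 consecutive days starting 24 h later. Readout was ILS % (mean survival time of treated vs control) over an 80-day observation.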

[14] = system: Mus musculus; test: Number of survivors out of 6 ip implanted L1210 leukemia in mouse after ip administration of 10 mg/kg after 80 days; format: functional; settings: route intraperitoneal
How it was run: (§8)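 Female BDF1 mice implanted ip with ascitic fluid holding 10^5 L1210 cells. Saline-dissolved drug given ip daily on days 1-5, starting 24 h after implant. Six mice per dose group, followed 80 days. Survivors/total counted at day 80; ILS % from mean survival time vs controls.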

[15] = system: Mus musculus; test: Number of survivors out of 6 ip implanted EAC leukemia mouse tested after 80 days at 40 mg/kg; format: functional; settings: route intraperitoneal; how it was run: as §4
[16] = system: Mus musculus; test: Number of survivors out of 6 ip implanted L1210 leukemia in mouse after ip administration of 20 mg/kg after 80 days; format: functional; settings: route intraperitoneal; how it was run: as §8
[17] = system: Mus musculus; test: Effect on ip implanted EAC by ip administration for 5 days at 10 mg/kg was measured as increase in mean life span; format: functional; settings: 120 h, route intraperitoneal; how it was run: as §3
[18] = system: Mus musculus; test: Effect on ip implanted sarcoma 180 by ip administration for 5 days at 20 mg/kg was measured as increase in mean life span; format: functional; settings: Sarcoma-180, ip, 120 h, route intraperitoneal; how it was run: as §7
[19] = system: Mus musculus; test: Number of survivors out of 6 ip implanted P388 leukemia in mouse after iv administration of 16 mg/kg after 80 days
[20] = system: Mus musculus; test: Effect on ip implanted syngeneic B16 melanoma by ip administration of 20 mg/kg for 9 days measured as increase in mean life span; settings: 216 h
[21] = system: Mus musculus; test: Number of survivors out of 6 ip implanted P388 leukemia in mouse after ip administration of 5 mg/kg after 80 days; format: functional; settings: route intraperitoneal; how it was run: as §6
[22] = system: Mus musculus; test: Antitumor activity against ip implanted L1210 leukemia in mouse after iv administration of 16 mg/kg for 5 days expressed as increase in mean life span; settings: 120 h
[23] = system: Mus musculus; test: Number of survivors out of 6 ip implanted P388 leukemia in mouse after ip administration of 10 mg/kg after 80 days; format: functional; settings: route intraperitoneal; how it was run: as §6
[24] = system: Mus musculus; test: Antitumor activity against ip implanted P388 leukemia in mouse after ip administration of 40 mg/kg for 5 days expressed as increase in mean life span; format: functional; settings: 120 h, route intraperitoneal; how it was run: as §5
[25] = system: Mus musculus; test: Effect on ip implanted syngeneic B16 melanoma by ip administration for 9 days at 10 mg/kg was measured as increase in mean life span; settings: 216 h
[26] = system: Mus musculus; test: Effect on ip implanted EAC by ip administration for 5 days at 40 mg/kg was measured as increase in mean life span; format: functional; settings: 120 h, route intraperitoneal; how it was run: as §3
[27] = system: Mus musculus; test: Antitumor activity against ip implanted P388 leukemia in mouse after ip administration of 5 mg/kg for 5 days expressed as increase in mean life span; format: functional; settings: 120 h, route intraperitoneal; how it was run: as §5
[28] = system: Mus musculus; test: Number of survivors out of 6 ip implanted L1210 leukemia mouse, tested after 80 days at 30 mg/kg; format: functional; settings: route intraperitoneal; how it was run: as §8
[29] = system: Mus musculus; test: Antitumor activity against ip implanted P388 leukemia in mouse after ip administration of 10 mg/kg for 5 days expressed as increase in mean life span; format: functional; settings: 120 h, route intraperitoneal; how it was run: as §5
[30] = system: Mus musculus; test: Number of survivors out of 6 ip implanted EAC leukemia mouse tested after 80 days at 10 mg/kg; format: functional; settings: route intraperitoneal; how it was run: as §4
[31] = system: Mus musculus; test: Effect on ip implanted syngeneic B16 melanoma by ip administration for 9 days at 5 mg/kg was measured as increase in mean life span; settings: 216 h
[32] = system: Mus musculus; test: Inhibition of sc implanted syngeneic colon 38 carcinoma by ip administration at 30 mg/kg on 1, 3, 5, 7, 9 days measured as inhibition ratio; format: functional; settings: route intraperitoneal; how it was run: as §1
[33] = system: Mus musculus; test: Antitumor activity against ip implanted L1210 leukemia in mouse after ip administration of 30 mg/kg for 5 days expressed as increase in mean life span; format: functional; settings: Mus musculus, L1210, ip, 120 h, route intraperitoneal; how it was run: as §2
[34] = system: Mus musculus; test: Effect on ip implanted sarcoma 180 by ip administration for 5 days at 40 mg/kg was measured as increase in mean life span; format: functional; settings: Sarcoma-180, ip, 120 h, route intraperitoneal; how it was run: as §7
[35] = system: Mus musculus; test: Antitumor activity against ip implanted P388 leukemia in mouse after ip administration of 20 mg/kg for 5 days expressed as increase in mean life span; format: functional; settings: 120 h, route intraperitoneal; how it was run: as §5
[36] = system: Mus musculus; test: Antitumor activity against ip implanted P388 leukemia in mouse after iv administration of 16 mg/kg for 5 days expressed as increase in mean life span; settings: 120 h
[37] = system: Mus musculus; test: Number of survivors out of 6 ip implanted sarcoma 180 leukemia mouse tested after 80 days at 40 mg/kg; format: functional; settings: route intraperitoneal; how it was run: as §4
[38] = system: Mus musculus; test: Antitumor activity against ip implanted L1210 leukemia in mouse after iv administration of 8 mg/kg for 5 days expressed as increase in mean life span; settings: 120 h
[39] = system: Mus musculus; test: Antitumor activity against ip implanted L1210 leukemia in mouse after ip administration of 1.25 mg/kg for 5 days expressed as increase in mean life span; format: functional; settings: 120 h, route intraperitoneal; how it was run: as §2

## Cc1c2cc[n+]([C@@H]3O[C@H](CO)[C@H](O)[C@H]3O)cc2c(C)c2c1[nH]c1ccc(O)cc12.[Cl-]
[1]
  T/C: 36%
[2]
  ILS at 10 mg/kg: > 272%
[3]
  ILS at 5 mg/kg: 73%
[4]
  ILS at 8 mg/kg: 122%
[5]
  ILS at 2.5 mg/kg: 38%
[6]
  ILS at 20 mg/kg: > 380%
[7]
  Cures: 3
[8]
  ILS at 5 mg/kg: 125%
[9]
  ILS at 20 mg/kg: > 244%
[10]
  ILS at 1.25 mg/kg: 110%
[11]
  ILS at 40 mg/kg: 59%
[12]
  Cures: 5
[13]
  ILS at 10 mg/kg: 69%
[14]
  Cures: 1
[15]
  Cures: 5
[16]
  Cures: 1
[17]
  ILS at 10 mg/kg: > 318%
[18]
  ILS at 20 mg/kg: > 318%
[19]
  Cures: 2
[20]
  ILS at 20 mg/kg: 52%
[21]
  Cures: 3
[22]
  ILS at 16 mg/kg: 168%
[23]
  Cures: 2
[24]
  ILS at 40 mg/kg: 112%
[25]
  ILS at 10 mg/kg: 64%
[26]
  ILS at 40 mg/kg: > 501%
[27]
  ILS at 5 mg/kg: > 418%
[28]
  Cures: 4
[29]
  ILS at 10 mg/kg: > 376%
[30]
  Cures: 2
[31]
  ILS at 5 mg/kg: 42%
[32]
  T/C: 2%
[33]
  ILS at 30 mg/kg: > 682%
[34]
  ILS at 40 mg/kg: > 335%
[35]
  ILS at 20 mg/kg: > 628%
[36]
  ILS at 16 mg/kg: > 417%
[37]
  Cures: 2
[38]
  ILS at 8 mg/kg: 102%
[39]
  ILS at 1.25 mg/kg: 55%
